From ChEMBL document CHEMBL4414571, “Sordarin Diterpene Glycosides with an Unusual 1,3-Dioxolan-4-one Ring from the Zoanthid-Derived Fungus Curvularia hawaiiensis TA26-15” (2019)
≈ marks a conversion by molar mass, not a printed value.

The compounds below were run on Candida albicans (assay: Antifungal activity against Candida albicans ATCC 10231 by NCCLS-protocol based microplate reader analysis).
Assay type: functional
Procedure, shortened: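 Broth microdilution per NCCLS. Strains grown on potato dextrose agar; inoculum prepared from broth culture (28 °C, 48 h) and adjusted to 104 mycelial fragments/mL. Compounds from 100 μM DMSO stock were serially diluted in triplicate, spore suspension added to 200 μL final volume. Carbendazim served as positive control. Absorbance read at 492 nm after incubation; MIC calculated.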

Row | MIC | SMILES
1 | 3.7 µM (≈ 2.56 µg/mL) | CO[C@@H]1[C@@H](C)O[C@@H](OC[C@@]23C[C@@H]4[C@H](C)CC[C@H]4[C@@]4(C=O)C[C@@H]2C=C(C(C)C)[C@@]34C(=O)O)[C@@H](O)[C@@]12OC(=O)[C@H](CCCCCCCC(=O)O)O2
2 | 15 µM (≈ 10.6 µg/mL) | CO[C@@H]1[C@@H](C)O[C@@H](OC[C@@]23C[C@@H]4[C@H](C)CC[C@H]4[C@@]4(C(=O)O)C[C@@H]2C=C(C(C)C)[C@@]34C(=O)O)[C@@H](O)[C@@]12OC(=O)[C@H](CCCCCCCC(=O)O)O2
3 | 9.8 µM (≈ 6.36 µg/mL) | COC(=O)CCC[C@@H]1O[C@@]2(OC1=O)[C@H](O)[C@H](OC[C@@]13C[C@@H]4[C@H](C)CC[C@H]4[C@@]4(C=O)C[C@@H]1C=C(C(C)C)[C@@]34C(=O)O)O[C@H](C)[C@H]2OC
4 | 24 µM (≈ 8.36 µg/mL) | CC(C)C1=C[C@H]2C[C@]3(C(=O)O)[C@@H]4CC[C@@H](C)[C@H]4C[C@@]2(CO)[C@]13C(=O)O
5 | 8.7 µM (≈ 5.77 µg/mL) | CO[C@@H]1[C@@H](C)O[C@@H](OC[C@@]23C[C@@H]4[C@H](C)CC[C@H]4[C@@]4(C=O)C[C@@H]2C=C(C(C)C)[C@@]34C(=O)O)[C@@H](O)[C@@]12OC(=O)[C@H](CCCCCC(=O)O)O2
6 | 2.9 µM (≈ 2.04 µg/mL) | COC(=O)CCCCCCC[C@@H]1O[C@@]2(OC1=O)[C@H](O)[C@H](OC[C@@]13C[C@@H]4[C@H](C)CC[C@H]4[C@@]4(C=O)C[C@@H]1C=C(C(C)C)[C@@]34C(=O)O)O[C@H](C)[C@H]2OC
7 | 13 µM (≈ 9.37 µg/mL) | COC(=O)CCCCCCC[C@@H]1O[C@@]2(OC1=O)[C@H](O)[C@H](OC[C@@]13C[C@@H]4[C@H](C)CC[C@H]4[C@@]4(C(=O)O)C[C@@H]1C=C(C(C)C)[C@@]34C(=O)O)O[C@H](C)[C@H]2OC
8 | 12 µM (≈ 7.62 µg/mL) | CO[C@@H]1[C@@H](C)O[C@@H](OC[C@@]23C[C@@H]4[C@H](C)CC[C@H]4[C@@]4(C=O)C[C@@H]2C=C(C(C)C)[C@@]34C(=O)O)[C@@H](O)[C@@]12OC(=O)[C@H](CCCC(=O)O)O2

Row | SMILES | MIC
9 | CC(C)C1=C[C@H]2C[C@]3(C=O)[C@@H]4CC[C@@H](C)[C@H]4C[C@@]2(CO)[C@]13C(=O)O | 18 µM (≈ 5.98 µg/mL)
10 | COC(=O)Nc1nc2ccccc2[nH]1 [CARBENDAZIM] | 0.16 µM (≈ 0.0306 µg/mL)
